Screening results deposited in PubChem by several laboratories.
proCasp3 act: activators of human procaspase-3 | P42574 | recombinant procaspase-3 D3A, Ac-DEVD-pNA absorbance 405 nm | activation, % at 8.5 µM | 0.11% of 330,000 active;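 active = activation above the mean of all tested compounds plus 3 SD, cut at about 21% in these data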
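Compound: 8.5 µM single point, 0.8% DMSO / Material: Autoprocessing-dead procaspase-3 D3A mutant enzyme / Timing: 1 h preincubation plus 2 h reaction at 25 °C / Medium: Zinc-free HEPES/NaCl buffer with 0.01% Triton X-100 at pH 7.4 / Technique: 405 nm absorbance of p-nitroaniline, reads at 0 and 120 min / Repeats: one well per compound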
PolyA inh: inhibitors of polyadenylation in S. cerevisiae; 0.02% of 300,000 active; S. cerevisiae SKY197-pL101 polyadenylation reporter, beta-gal luminescence; efflux-impaired pdr1/pdr3 knockout yeast; score 100 = 6 SD above DMSO; AID 1875; activity score, % at 12 µM;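 active = lowest replicate activity score at least 50, where 100 means six control SD above control mean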;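 also: yeast exposed to compound for 9 h at 30 °C; higher score means more reporter readthrough which indicates perturbed polyadenylation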
AHR activator: activates the human aryl hydrocarbon receptor; 2.5% of 320,000 active; AHR-responsive luciferase reporter cells, luminescence; activation, % at 5 µM; P35869; in the data active = activation above about 47%
proCasp7 act: activates human procaspase-7, counter-screen for procaspase-3 activators. 0.093% of 330,000 active. recombinant procaspase-7, Ac-DEVD-pNA absorbance 405 nm; D23A/D198A/D206A triple mutant, cannot self-cleave; scale: DMSO 0, 5 µM enzyme 100. P55210. activation, % at 8.5 µM;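 active = percent activation above the screen-wide mean plus 3 SD, cut at about 25% in these data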
Target sequence (P55210 whole entry D23A/D198A/D206A): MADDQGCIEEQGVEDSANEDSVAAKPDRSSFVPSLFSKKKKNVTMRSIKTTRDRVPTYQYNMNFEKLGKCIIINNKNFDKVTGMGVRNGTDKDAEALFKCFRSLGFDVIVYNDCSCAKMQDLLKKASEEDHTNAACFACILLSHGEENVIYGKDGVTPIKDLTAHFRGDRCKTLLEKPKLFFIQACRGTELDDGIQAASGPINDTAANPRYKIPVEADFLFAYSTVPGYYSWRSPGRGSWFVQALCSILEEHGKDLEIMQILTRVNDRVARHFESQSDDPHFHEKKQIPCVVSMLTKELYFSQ
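Assay system: Uncleavable procaspase-7 mutant enzyme; Input: 2 µM procaspase-7 mutant as dispensed; Also added: DEVD-pNA substrate; Medium: Zinc-free HEPES pH 7.4 with 300 mM NaCl, 0.01% Triton X-100; Timing: 1 h compound preincubation, 2 h substrate cleavage, 25 °C; Measured by: Epi-absorbance of released pNA at 405 nm, two timepoints.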
A number is an active result; . = inactive; / = no result given. Only some compounds are listed: those with a hit (about 2.6% of all), similar ones and a draw of the others.

SMILES	proCasp3 act	PolyA inh	AHR activator	proCasp7 act
COc1ccccc1NC(=O)c1cnc2n(c1=O)CCS2	.	.	66.6	.
CCOC(=O)[C@@H]1[C@H]2COc3cc(OC)ccc3[C@H]2N2C(=O)N(c3cccc(F)c3)C(=O)[C@]12C	.	/	.	.
Cc1occc1-c1nc(-c2ccncc2)no1	.	.	.	.
O=C(Nc1ccccc1C(=O)N/N=C/c1ccccc1)c1ccco1	.	.	48	.
Cn1cc(C(=O)C(=O)N2CCCc3ccccc32)c2ccccc21	.	.	67.8	.
CCOc1ccccc1C(=O)NC(C)c1ccc2c(c1)OCO2 (stereo not drawn)	.	.	52.5	.
CCn1c2ccccc2c2cc(NC(=O)CSc3nnc(-c4ccc(OC)cc4)n3N)ccc21	.	.	48.5	.
CCCC(C(=O)NC1CCCC1)N(Cc1ccccc1)C(=O)c1snc(C(N)=O)c1N (stereo not drawn)	.	.	.	.
Cc1cc2nc(-c3ccc(=O)[nH]c3)n(Cc3ccccc3)c2cc1C	.	.	79	.
Cc1cccc(-n2c(=O)[nH]c3c(C(N)=O)nc(C(C)C)nc32)c1	.	.	53	.
CCCC(C)c1nnc(NC(=O)COc2ccc3c(c2)OCO3)s1 (stereo not drawn)	.	.	53	.
CCN(CC)C(=O)c1cc(-c2ccccc2OC)on1	.	.	47.9	.
COc1ccccc1-n1c(SCC(=O)OC(C)C)nc2cccnc21	.	.	.	.
O=C(CSc1nnnn1-c1cccc(F)c1)NC1CC1	.	/	.	.
Cc1ccccc1/C=C/c1nc2ccccc2c(=O)[nH]1	.	.	70	.
CCOc1ccccc1NC(=O)c1ccc(Cl)c(NC(=O)CC(c2ccccc2)c2ccccc2)c1	.	.	80	.
CC(=O)Nc1sc(N/N=C\c2ccccc2Cl)nc1-c1cccs1	.	.	59	.
Cc1[nH]c2ccccc2c1C(=O)CSc1cccc[n+]1[O-]	.	.	.	.
O=C(NNC(=O)c1cccs1)c1ccc(F)cc1	.	.	.	.
Cc1ccc2nc(NC(=S)NC(=O)c3ccco3)sc2c1	.	.	.	.
CCCc1ccc(NC(=O)C2CCCN(c3cnccn3)C2)cc1 (stereo not drawn)	.	.	48	.
COc1ccccc1-c1sc2cc3c(cc2c1C#CCO)OCO3	.	/	66.8	.
O=C(c1ccccc1)c1cc2cc(Cl)ccc2[nH]1	.	.	.	.
COc1cc(NC(=O)C2CCCCC2)c(OC)cc1NC(=O)c1ccco1	.	.	.	.
CC(C)c1ccc(C2c3[nH]c4ccccc4c3C[C@H]3C(=O)N(c4ccccc4C(=O)N4CCC[C@H]4C(=O)O)C(=O)N23)cc1 (stereo partly drawn)	.	.	.	.
SMILES	proCasp3 act	PolyA inh	AHR activator	proCasp7 act
O=C(Cc1ccccc1)NC(=S)Nc1cc(C(F)(F)F)ccc1Cl	.	.	.	.
CC(=O)Nc1ccc2c(c1)c1ccccc1n2C(C)=O	.	.	.	.
COCCOC(=O)N/C=C\c1nc2ccccc2c(=O)[nH]1	.	.	55	.
CC(C)NC(=S)N=Nc1c(O)[nH]c2ccc([N+](=O)[O-])cc12	.	.	60	.
NC(=S)N/N=C/c1ccc(-c2ccc(Cl)c(Cl)c2)o1	.	.	48	.
CCc1ccc2nc(N(CCN(C)C)C(=O)/C=C/c3cccs3)sc2c1	.	.	.	.
CCNS(=O)(=O)c1ccc(CCC(=O)N2CCC(C)CC2)cc1	/	.	/	/
COc1cc(NC(=O)C2CCCO2)c(OC)cc1NC(=O)c1ccccc1 (stereo not drawn)	.	.	78.4	.
O=C(Nc1ccccc1Cl)Oc1ccc(Cl)cc1Cl	.	.	50	.
CCOc1ccccc1NC(=O)c1ccccc1NC(=O)c1ccco1	.	.	70	.
CCOCC(=O)Nc1cc(C(=O)Nc2ccc(F)cc2)ccc1Cl	.	.	63	.
CC(=O)c1cccc(Nc2cc(C)nc3c(C)cc(C)cc23)c1	.	.	55.9	.
O=C(COC(=O)/C=C/c1cccc(F)c1)NC(=O)NC1CCCC1	.	/	.	.
CCN1CCN(CC(=O)Nc2ccc(S(=O)(=O)N3C(C)CCCC3C)cc2)CC1 (stereo not drawn)	.	.	.	.
O=C(c1cc2cc([N+](=O)[O-])ccc2s1)N1CCOCC1	.	.	.	.
COc1ccc(Cl)cc1NC(=O)c1cnc2n(c1=O)CCS2	.	.	.	.
O=C1C(c2ccnc3ccccc23)=C(O)c2ccccc21	.	.	54	.
CCOc1ccc(NC(=O)C2CCCN(c3cnccn3)C2)cc1 (stereo not drawn)	.	.	64	.
